Source: ChEMBL document CHEMBL3243954 (J Med Chem, 1979)

Key:
Mus musculus [1] = experiment: Antimetrazol activity in iv dosed mouse assessed as inhibition of metrazol-induced tonic-extensor seizures administered 30 mins prior to metrazol challenge; type: functional
Procedure, shortened: (§1)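 Mice dosed iv with the ester in aqueous solution containing under 10% chremofor. Metrazol 125 mg/kg sc was given 30 or 60 min after the ester. ED50 is the dose preventing tonic-extensor seizures in 50% of mice, derived by probit analysis.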

Mus musculus [2] = experiment: Antimetrazol activity in iv dosed mouse assessed as inhibition of metrazol-induced tonic-extensor seizures administered 60 mins prior to metrazol challenge; type: functional; procedure, shortened: as §1
Mus musculus [3] = experiment: Muscle relaxant activity in iv dosed mouse after 30 mins by rotarod test; type: ADME, organism-based; details: in vivo, 0.5 h
Mus musculus [4] = experiment: Muscle relaxant activity in iv dosed mouse after 60 mins by rotarod test; type: ADME, organism-based; details: in vivo, 1 h
Mus musculus [5] = species: Mus musculus; experiment: Ratio of ED50 for muscle relaxant activity in mouse to ED50 for antimetrazol activity in mouse measured after 30 mins
[6] = Drug metabolism in mouse liver microsomes assessed as rate of esterase-mediated compound hydrolysis measured per mg of protein by pH stat based titrimetric analysis; type: ADME
Mus musculus [7] = species: Mus musculus; experiment: Ratio of ED50 for muscle relaxant activity in mouse to ED50 for antimetrazol activity in mouse measured after 60 mins
esterase = experiment: (§2) Drug metabolism in mouse liver microsomes assessed as rate of esterase-mediated compound hydrolysis by pH stat based titrimetric analysis; type: ADME; details: liver microsomes
[8] = as §2; type: ADME; details: microsomes
Brain [9] = experiment: Drug uptake albino mouse brain at 5 mg equivalent of oxazepam/kg, iv after 3 mins measured per gm of tissue by thin-layer chromatography; type: ADME, organism-based; details: in vivo, 0.05 h
Brain [10] = experiment: Drug uptake albino mouse brain at 5 mg equivalent of oxazepam/kg, iv after 5 mins measured per gm of tissue by thin-layer chromatography; type: ADME, organism-based; details: in vivo
Brain [11] = experiment: Drug uptake albino mouse brain at 5 mg equivalent of oxazepam/kg, iv after 10 mins measured per gm of tissue by thin-layer chromatography; type: ADME, organism-based; details: in vivo
Brain [12] = experiment: Drug uptake albino mouse brain at 5 mg equivalent of oxazepam/kg, iv after 20 mins measured per gm of tissue by thin-layer chromatography; type: ADME, organism-based; details: in vivo
Brain [13] = experiment: Drug uptake albino mouse brain at 5 mg equivalent of oxazepam/kg, iv after 40 mins measured per gm of tissue by thin-layer chromatography; type: ADME, organism-based; details: in vivo
Brain [14] = experiment: Drug uptake albino mouse brain at 5 mg equivalent of oxazepam/kg, iv after 60 mins measured per gm of tissue by thin-layer chromatography; type: ADME, organism-based; details: in vivo, 1 h
Brain [15] = experiment: Drug uptake albino mouse brain at 5 mg equivalent of oxazepam/kg, iv after 120 mins measured per gm of tissue by thin-layer chromatography; type: ADME, organism-based; details: in vivo, 2 h
Brain [16] = experiment: Drug uptake albino mouse brain at 5 mg equivalent of oxazepam/kg, iv after 240 mins measured per gm of tissue by thin-layer chromatography; type: ADME, organism-based; details: in vivo, 4 h
Liver [17] = experiment: Drug metabolism in albino mouse liver assessed as total metabolite concentration at 5 mg equivalent of oxazepam/kg, iv after 1 min by thin layer chromatography; type: ADME, organism-based; details: in vivo
Procedure, shortened: (§3)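 Liver was dried and its total radioactivity, the sum of metabolites, was measured on a carbon-tritium analyzer. Values are means of four mice (±SE).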

Liver [18] = experiment: Drug metabolism in albino mouse liver assessed as total metabolite concentration at 5 mg equivalent of oxazepam/kg, iv after 3 mins by thin layer chromatography; type: ADME, organism-based; details: in vivo, 0.05 h; procedure, shortened: as §3
Liver [19] = experiment: Drug metabolism in albino mouse liver assessed as total metabolite concentration at 5 mg equivalent of oxazepam/kg, iv after 5 mins by thin layer chromatography; type: ADME, organism-based; details: in vivo; procedure, shortened: as §3
Liver [20] = experiment: Drug metabolism in albino mouse liver assessed as total metabolite concentration at 5 mg equivalent of oxazepam/kg, iv after 10 mins by thin layer chromatography; type: ADME, organism-based; details: in vivo; procedure, shortened: as §3
[21] = Retardation factor, Rm of the compound by thin-layer chromatography; type: physicochemical
Brain [22] = experiment: Drug uptake albino mouse brain at 5 mg equivalent of oxazepam/kg, iv after 1 min measured per gm of tissue by thin-layer chromatography; type: ADME, organism-based; details: in vivo
Brain [23] = experiment: Drug uptake albino mouse brain at 10 mg equivalent of oxazepam/kg, iv after 12 mins measured per gm of tissue by thin-layer chromatography; type: ADME, organism-based; details: in vivo, 0.2 h
Brain [24] = experiment: Drug uptake albino mouse brain at 10 mg equivalent of oxazepam/kg, iv after 1 min measured per gm of tissue by thin-layer chromatography; type: ADME, organism-based; details: in vivo
Brain [25] = experiment: Drug uptake albino mouse brain at 10 mg equivalent of oxazepam/kg, iv after 3 mins measured per gm of tissue by thin-layer chromatography; type: ADME, organism-based; details: in vivo, 0.05 h
Brain [26] = experiment: Drug uptake albino mouse brain at 10 mg equivalent of oxazepam/kg, iv after 6 mins measured per gm of tissue by thin-layer chromatography; type: ADME, organism-based; details: in vivo, 0.1 h
Brain [27] = experiment: Drug uptake albino mouse brain at 10 mg equivalent of oxazepam/kg, iv after 20 mins measured per gm of tissue by thin-layer chromatography; type: ADME, organism-based; details: in vivo
Brain [28] = experiment: Drug uptake albino mouse brain at 10 mg equivalent of oxazepam/kg, iv after 40 mins measured per gm of tissue by thin-layer chromatography; type: ADME, organism-based; details: in vivo
[29] = Mus musculus, iv, read-out: ED50

## CCC(=O)OC1N=C(c2ccccc2)c2cc(Cl)ccc2NC1=O (configuration not stated)
Mus musculus [1]; [29]
  ED50: 0.13 mg/kg
Mus musculus [2]; [29]
  ED50: 0.32 mg/kg
Mus musculus [3]
  ED50: 4.45 mg/kg
Mus musculus [4]
  ED50: 4.4 mg/kg
Mus musculus [5]
  Ratio ED50: 34.2
[6]
  Vmax: 139 nmol/min
Mus musculus [7]
  Ratio ED50: 13.8

## CC(C)C(=O)OC1N=C(c2ccccc2)c2cc(Cl)ccc2NC1=O (configuration not stated)
Mus musculus [1]; [29]
  ED50: 0.51 mg/kg
Mus musculus [2]; [29]
  ED50: 0.33 mg/kg
Mus musculus [3]
  ED50: 2.45 mg/kg
Mus musculus [4]
  ED50: 2.67 mg/kg
Mus musculus [5]
  Ratio ED50: 4.8
[6]
  Vmax: 131 nmol/min
Mus musculus [7]
  Ratio ED50: 8.1

## CCCC(=O)OC1N=C(c2ccccc2)c2cc(Cl)ccc2NC1=O (configuration not stated)
Mus musculus [1]; [29]
  ED50: 0.29 mg/kg
Mus musculus [2]; [29]
  ED50: 0.32 mg/kg
Mus musculus [3]
  ED50: 2.64 mg/kg
Mus musculus [4]
  ED50: 3.28 mg/kg
Mus musculus [5]
  Ratio ED50: 9.1
[6]
  Vmax: 88 nmol/min
Mus musculus [7]
  Ratio ED50: 10.3

## CCC(CC)C(=O)OC1N=C(c2ccccc2)c2cc(Cl)ccc2NC1=O (configuration not stated)
Mus musculus [1]; [29]
  ED50: 0.28 mg/kg
Mus musculus [2]; [29]
  ED50: 0.33 mg/kg
Mus musculus [3]
  ED50: 2.8 mg/kg
Mus musculus [4]
  ED50: 3.42 mg/kg
Mus musculus [5]
  Ratio ED50: 10
[6]
  Vmax: 1.4 nmol/min
Mus musculus [7]
  Ratio ED50: 10.4

## O=C(CCc1ccccc1)OC1N=C(c2ccccc2)c2cc(Cl)ccc2NC1=O (configuration not stated)
esterase
  Km: 9.7 µM
Mus musculus [1]; [29]
  ED50: 0.44 mg/kg
Mus musculus [2]; [29]
  ED50: 0.31 mg/kg
Mus musculus [3]
  ED50: 2.57 mg/kg
Mus musculus [4]
  ED50: 3.56 mg/kg
Mus musculus [5]
  Ratio ED50: 5.8
[6]
  Vmax: 7.9 nmol/min
Mus musculus [7]
  Ratio ED50: 11.5

## O=C(CCCc1ccccc1)OC1N=C(c2ccccc2)c2cc(Cl)ccc2NC1=O (configuration not stated)
esterase
  Km: 9.5 µM
[6]
  Vmax: 1.5 nmol/min

## O=C1Nc2ccc(Cl)cc2C(c2ccccc2)=NC1O (configuration not stated) [OXAZEPAM]
Mus musculus [1]; [29]
  ED50: 0.18 mg/kg
Mus musculus [2]; [29]
  ED50: 0.39 mg/kg

## CC(Cc1ccccc1)C(=O)OC1N=C(c2ccccc2)c2cc(Cl)ccc2NC1=O (stereo in doubt; 11)
[8]
  Km: 25 µM
Mus musculus [1]
  ED50: 0.39 mg/kg
Mus musculus [2]
  ED50: 0.82 mg/kg
Mus musculus [3]
  ED50: 2.67 mg/kg
Mus musculus [4]
  ED50: 3.83 mg/kg
Mus musculus [5]
  Ratio ED50: 6.8
[6]
  Vmax: 7.3 nmol/min
Mus musculus [7]
  Ratio ED50: 4.7

## O=C(CCc1ccccc1)OC1N=C(c2ccccc2)c2cc(Cl)ccc2N[14C]1=O (configuration not stated)
Brain [9]
  Drug uptake: 0.8 nmol
Brain [10]
  Drug uptake: 1.4 nmol
Brain [11]
  Drug uptake: 2.2 nmol
Brain [12]
  Drug uptake: 7.1 nmol
Brain [13]
  Drug uptake: 12.1 nmol
Brain [14]
  Drug uptake: 13.6 nmol
Brain [15]
  Drug uptake: 12.2 nmol
Brain [16]
  Drug uptake: 6.6 nmol
Liver [17]
  Drug metabolism: 40.7 nmol/g
Liver [18]
  Drug metabolism: 45.6 nmol/g
Liver [19]
  Drug metabolism: 34.7 nmol/g
Liver [20]
  Drug metabolism: 32.6 nmol/g
[21]
  Rm: 0.5
Brain [22]
  Drug uptake: 0.5 nmol

## CCC(=O)OC1N=C(c2ccccc2)c2cc(Cl)ccc2N[14C]1=O (configuration not stated)
Brain [23]
  Drug uptake: 30.8 nmol
Brain [24]
  Drug uptake: 12.6 nmol
Brain [25]
  Drug uptake: 17.5 nmol
Brain [26]
  Drug uptake: 24.2 nmol
Brain [27]
  Drug uptake: 41.7 nmol
Brain [28]
  Drug uptake: 33 nmol
[21]
  Rm: -0.03

## CC(Cc1ccccc1)C(=O)OC1N=C(c2ccccc2)c2cc(Cl)ccc2N[14C]1=O (racemic)
Brain [9]
  Drug uptake: 1.3 nmol
Brain [11]
  Drug uptake: 4.7 nmol
Brain [12]
  Drug uptake: 5.4 nmol
Brain [13]
  Drug uptake: 10 nmol
Brain [14]
  Drug uptake: 13 nmol
Brain [15]
  Drug uptake: 14.2 nmol
Brain [16]
  Drug uptake: 5.5 nmol
[21]
  Rm: 0.64
